Source: ChEMBL document CHEMBL4038333, “Nonacidic Farnesoid X Receptor Modulators” (J Med Chem, 2017)
Activity calls are given as the source filed them. The rule behind the calls is not given here.

Tests used:
Bile acid receptor = biological target: T1, Bile acid receptor (Homo sapiens, UniProt Q96RI1); assay: Binding affinity to FXR (unknown origin) ligand binding domain by ITC assay
T1 sequence (Q96RI1 whole entry): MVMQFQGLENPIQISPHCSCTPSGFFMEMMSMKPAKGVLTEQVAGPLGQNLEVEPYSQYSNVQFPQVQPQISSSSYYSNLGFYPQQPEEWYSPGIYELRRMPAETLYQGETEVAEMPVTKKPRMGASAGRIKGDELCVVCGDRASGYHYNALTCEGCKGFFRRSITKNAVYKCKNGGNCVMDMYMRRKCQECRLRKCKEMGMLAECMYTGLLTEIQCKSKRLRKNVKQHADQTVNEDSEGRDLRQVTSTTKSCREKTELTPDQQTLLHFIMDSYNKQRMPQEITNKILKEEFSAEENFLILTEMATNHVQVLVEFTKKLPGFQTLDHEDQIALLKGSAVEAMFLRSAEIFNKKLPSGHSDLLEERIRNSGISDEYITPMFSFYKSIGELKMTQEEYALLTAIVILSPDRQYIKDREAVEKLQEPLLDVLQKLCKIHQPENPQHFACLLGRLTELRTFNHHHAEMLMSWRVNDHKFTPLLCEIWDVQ

HepG2 = assay: Cytotoxicity against human HepG2 cells up to 100 uM after 48 hrs by WST-1 assay; assay type: cell-based; details: hepg2, 48 h
[1] = Half life in human HepG2 cells by HPLC analysis; assay type: ADME, cell-based
[2] = Metabolic stability in human HepG2 cells assessed as compound remaining after 24 hrs by HPLC analysis; assay type: ADME, cell-based; details: read-out: Stability
[3] = biological target: G-protein coupled bile acid receptor 1 (Homo sapiens) (UniProt Q8TDU6); assay: Agonist activity at TGR5 (unknown origin) expressed in HEK293T cells at 1 uM after 12 to 14 hrs by dual-glo luciferase reporter gene assay; assay type: cell-based
Method in brief: (§1)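 Run as a selectivity screen against each listed receptor (14 nuclear receptors plus TGR5), in both agonist and antagonist modes. Test concentration was 1 µM, with n = 3.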

[4] = biological target: Vitamin D3 receptor (Homo sapiens) (UniProt P11473); assay: Transactivation of GAL4-tagged human VDR isoform 1 ligand binding domain (119 to 427 residues) expressed in HEK293T cells at 1 uM after 12 to 14 hrs by dual-glo luciferase reporter gene assay; assay type: cell-based; details: HEK-293T; method in brief: as §1
[5] = biological target: Retinoic acid receptor beta (Homo sapiens) (UniProt P10826); assay: Transactivation of GAL4-tagged human RARbeta1 ligand binding domain (177 to 455 residues) expressed in HEK293T cells at 1 uM after 12 to 14 hrs by dual-glo luciferase reporter gene assay; assay type: cell-based; details: HEK-293T; method in brief: as §1
[6] = biological target: Retinoic acid receptor RXR-gamma (Homo sapiens) (UniProt P48443); assay: Transactivation of GAL4-tagged human RXRgamma ligand binding domain (229 to 463 residues) expressed in HEK293T cells at 1 uM after 12 to 14 hrs by dual-glo luciferase reporter gene assay; assay type: cell-based; details: HEK-293T; method in brief: as §1
[7] = biological target: Oxysterols receptor LXR-beta (Homo sapiens) (UniProt P55055); assay: Transactivation of GAL4-tagged human LXRbeta ligand binding domain expressed in HEK293T cells at 1 uM after 12 to 14 hrs by dual-glo luciferase reporter gene assay; assay type: cell-based; details: HEK-293T; method in brief: as §1
[8] = biological target: Oxysterols receptor LXR-alpha (Homo sapiens) (UniProt Q13133); assay: Transactivation of GAL4-tagged human LXRalpha ligand binding domain expressed in HEK293T cells at 1 uM after 12 to 14 hrs by dual-glo luciferase reporter gene assay; assay type: cell-based; details: HEK-293T; method in brief: as §1
[9] = biological target: Nuclear receptor subfamily 1 group I member 2 (Homo sapiens, UniProt O75469); assay: Antagonist activity at GAL4-tagged human PXR isoform 1 ligand binding domain (138 to 434 residues) expressed in HEK293T cells at 1 uM after 12 to 14 hrs by dual-glo luciferase reporter gene assay; assay type: cell-based; details: hek-293t; method in brief: as §1
[10] = biological target: Retinoic acid receptor beta (Homo sapiens) (UniProt P10826); assay: Antagonist activity at GAL4-tagged human RARbeta1 ligand binding domain (177 to 455 residues) expressed in HEK293T cells at 1 uM after 12 to 14 hrs by dual-glo luciferase reporter gene assay; assay type: cell-based; details: HEK-293T; method in brief: as §1
[11] = biological target: Retinoic acid receptor alpha (Homo sapiens) (UniProt P10276); assay: Antagonist activity at GAL4-tagged human RARalpha1 ligand binding domain (177 to 462 residues) expressed in HEK293T cells at 1 uM after 12 to 14 hrs by dual-glo luciferase reporter gene assay; assay type: cell-based; details: HEK-293T; method in brief: as §1
[12] = biological target: Oxysterols receptor LXR-beta (Homo sapiens) (UniProt P55055); assay: Antagonist activity at GAL4-tagged human LXRbeta ligand binding domain expressed in HEK293T cells at 1 uM after 12 to 14 hrs by dual-glo luciferase reporter gene assay; assay type: cell-based; details: HEK-293T; method in brief: as §1
[13] = biological target: Oxysterols receptor LXR-alpha (Homo sapiens) (UniProt Q13133); assay: Antagonist activity at GAL4-tagged human LXRalpha ligand binding domain expressed in HEK293T cells at 1 uM after 12 to 14 hrs by dual-glo luciferase reporter gene assay; assay type: cell-based; details: HEK-293T; method in brief: as §1
[14] = biological target: Peroxisome proliferator-activated receptor delta (Homo sapiens) (UniProt Q03181); assay: Antagonist activity at GAL4-tagged human PPARdelta ligand binding domain expressed in HEK293T cells at 1 uM after 12 to 14 hrs by dual-glo luciferase reporter gene assay; assay type: cell-based; details: HEK-293T; method in brief: as §1
[15] = biological target: Peroxisome proliferator-activated receptor alpha (Homo sapiens) (UniProt Q07869); assay: Antagonist activity at GAL4-tagged human PPARalpha ligand binding domain expressed in HEK293T cells at 1 uM after 12 to 14 hrs by dual-glo luciferase reporter gene assay; assay type: cell-based; details: HEK-293T; method in brief: as §1
HeLa [16] = assay: Selectivity ratio for human FXR expressed in human HeLa cells co-expressing BSEP over GAL4-tagged human VDR isoform 1 ligand binding domain (119 to 427 residues) expressed in HEK293T cells; assay type: cell-based
HeLa [17] = assay: Selectivity ratio for human FXR expressed in human HeLa cells co-expressing BSEP over GAL4-tagged human RARgamma isoform 1 ligand binding domain (179 to 454 residues) expressed in HEK293T cells; assay type: cell-based
HeLa [18] = assay: Selectivity ratio for human FXR expressed in human HeLa cells co-expressing BSEP over GAL4-tagged human RXRgamma ligand binding domain (229 to 463 residues) expressed in HEK293T cells; assay type: cell-based
HeLa [19] = assay: Selectivity ratio for human FXR expressed in human HeLa cells co-expressing BSEP over GAL4-tagged human RXRalpha ligand binding domain (225 to 462 residues) expressed in HEK293T cells; assay type: cell-based
HeLa [20] = assay: Selectivity ratio for human FXR expressed in human HeLa cells co-expressing BSEP over GAL4-tagged human LXRbeta ligand binding domain expressed in HEK293T cells; assay type: cell-based
HeLa [21] = assay: Selectivity ratio for human FXR expressed in human HeLa cells co-expressing BSEP over GAL4-tagged human PPARdelta ligand binding domain expressed in HEK293T cells; assay type: cell-based
[22] = biological target: T2, Bile acid receptor (Homo sapiens) (UniProt Q96RI1); assay: Modulation of FXR in human HepG2 cells assessed as suppression of CYP7A1 mRNA expression at 10 nM by qRT-PCR analysis; assay type: cell-based
T2 sequence (whole entry): T1 sequence (Q96RI1 whole entry)
Method in brief: (§2)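 HepG2 hepatocarcinoma cells were incubated with the compound at 10 nM. FXR target-gene mRNA was quantified by qRT-PCR (n = 3), with significance at p < 0.05, 0.01 and 0.001.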

[23] = biological target: T2, Bile acid receptor (Homo sapiens); assay: Modulation of FXR in human HepG2 cells assessed as suppression of SREBP1c mRNA expression at 10 nM by qRT-PCR analysis; assay type: cell-based; method in brief: as §2

Oxysterols receptor LXR-alpha (Homo sapiens), sequence (Q13133 whole entry, the tested form may be a part, canonical isoform): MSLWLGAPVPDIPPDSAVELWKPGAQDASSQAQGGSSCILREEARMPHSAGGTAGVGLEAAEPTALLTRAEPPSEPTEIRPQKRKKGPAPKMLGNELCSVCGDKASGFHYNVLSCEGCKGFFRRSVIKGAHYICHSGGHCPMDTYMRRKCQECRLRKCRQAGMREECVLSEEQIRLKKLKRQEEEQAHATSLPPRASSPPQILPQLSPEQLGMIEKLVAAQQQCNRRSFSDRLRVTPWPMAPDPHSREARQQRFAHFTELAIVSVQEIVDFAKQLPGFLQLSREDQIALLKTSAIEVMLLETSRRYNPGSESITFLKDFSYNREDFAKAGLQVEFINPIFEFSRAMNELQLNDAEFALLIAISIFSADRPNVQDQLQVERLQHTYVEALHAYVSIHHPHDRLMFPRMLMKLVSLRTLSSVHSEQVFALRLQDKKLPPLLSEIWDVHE
Retinoic acid receptor beta (Homo sapiens), sequence (P10826 whole entry, the tested form may be a part): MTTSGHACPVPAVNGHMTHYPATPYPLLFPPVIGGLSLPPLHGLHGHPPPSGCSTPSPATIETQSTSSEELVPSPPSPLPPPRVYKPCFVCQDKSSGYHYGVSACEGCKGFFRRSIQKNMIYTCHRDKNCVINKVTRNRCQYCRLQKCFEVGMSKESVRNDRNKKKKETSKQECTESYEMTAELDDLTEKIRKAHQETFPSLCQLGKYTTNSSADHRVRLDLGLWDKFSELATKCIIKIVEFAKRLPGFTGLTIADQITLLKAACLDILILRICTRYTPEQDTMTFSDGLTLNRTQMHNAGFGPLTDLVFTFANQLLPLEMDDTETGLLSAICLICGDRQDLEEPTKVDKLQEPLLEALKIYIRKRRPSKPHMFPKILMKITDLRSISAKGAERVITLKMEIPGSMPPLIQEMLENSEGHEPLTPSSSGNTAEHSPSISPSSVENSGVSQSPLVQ
Oxysterols receptor LXR-beta (Homo sapiens), sequence (P55055 whole entry, the tested form may be a part): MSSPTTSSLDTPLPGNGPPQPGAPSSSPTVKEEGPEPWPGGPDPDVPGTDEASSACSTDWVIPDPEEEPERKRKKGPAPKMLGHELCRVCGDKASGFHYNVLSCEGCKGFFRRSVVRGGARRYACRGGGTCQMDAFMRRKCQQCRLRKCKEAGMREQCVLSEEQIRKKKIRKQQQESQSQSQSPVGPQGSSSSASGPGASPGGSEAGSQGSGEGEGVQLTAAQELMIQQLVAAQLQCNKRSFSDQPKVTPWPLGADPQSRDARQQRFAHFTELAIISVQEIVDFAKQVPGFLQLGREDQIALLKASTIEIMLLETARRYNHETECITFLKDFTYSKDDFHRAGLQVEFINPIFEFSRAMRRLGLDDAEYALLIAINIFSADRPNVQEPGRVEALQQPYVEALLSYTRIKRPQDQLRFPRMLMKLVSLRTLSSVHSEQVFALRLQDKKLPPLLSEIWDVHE
G-protein coupled bile acid receptor 1 (Homo sapiens), sequence (Q8TDU6 whole entry): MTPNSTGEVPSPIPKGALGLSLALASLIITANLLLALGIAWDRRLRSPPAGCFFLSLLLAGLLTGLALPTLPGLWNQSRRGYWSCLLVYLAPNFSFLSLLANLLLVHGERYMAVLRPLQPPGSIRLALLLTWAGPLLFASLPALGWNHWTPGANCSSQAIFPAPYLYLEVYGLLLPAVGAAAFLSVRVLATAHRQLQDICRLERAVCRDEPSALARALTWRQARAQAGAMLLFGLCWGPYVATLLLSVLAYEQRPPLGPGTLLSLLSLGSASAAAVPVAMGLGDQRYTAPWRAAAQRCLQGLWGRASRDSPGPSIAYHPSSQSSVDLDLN
Peroxisome proliferator-activated receptor alpha (Homo sapiens), sequence (Q07869 whole entry, the tested form may be a part, canonical isoform): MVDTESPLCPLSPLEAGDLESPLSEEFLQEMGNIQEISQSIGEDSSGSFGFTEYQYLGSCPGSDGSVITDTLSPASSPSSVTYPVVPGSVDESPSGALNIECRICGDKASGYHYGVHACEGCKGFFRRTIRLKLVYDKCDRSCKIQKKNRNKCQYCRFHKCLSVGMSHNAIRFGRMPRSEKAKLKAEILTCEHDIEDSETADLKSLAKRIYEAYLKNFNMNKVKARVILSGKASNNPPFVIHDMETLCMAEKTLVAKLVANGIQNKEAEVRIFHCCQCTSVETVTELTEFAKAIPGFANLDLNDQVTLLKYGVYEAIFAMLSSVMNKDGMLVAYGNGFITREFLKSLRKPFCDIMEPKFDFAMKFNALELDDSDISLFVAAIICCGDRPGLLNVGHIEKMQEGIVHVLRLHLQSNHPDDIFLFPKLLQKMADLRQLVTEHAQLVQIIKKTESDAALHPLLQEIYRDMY
Retinoic acid receptor alpha (Homo sapiens), sequence (P10276 whole entry, the tested form may be a part): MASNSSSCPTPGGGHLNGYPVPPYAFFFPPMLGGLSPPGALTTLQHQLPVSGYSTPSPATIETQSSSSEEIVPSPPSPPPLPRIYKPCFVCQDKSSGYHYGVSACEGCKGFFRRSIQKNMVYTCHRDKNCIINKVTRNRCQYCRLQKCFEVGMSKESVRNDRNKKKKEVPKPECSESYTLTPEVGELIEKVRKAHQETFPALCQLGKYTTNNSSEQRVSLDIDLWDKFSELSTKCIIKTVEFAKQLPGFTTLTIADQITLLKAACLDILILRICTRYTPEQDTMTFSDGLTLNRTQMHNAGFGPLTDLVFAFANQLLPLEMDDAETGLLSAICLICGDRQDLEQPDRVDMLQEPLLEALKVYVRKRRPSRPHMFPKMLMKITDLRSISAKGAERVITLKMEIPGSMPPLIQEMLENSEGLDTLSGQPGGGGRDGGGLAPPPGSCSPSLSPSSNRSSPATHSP
Retinoic acid receptor RXR-gamma (Homo sapiens), sequence (P48443 whole entry, the tested form may be a part): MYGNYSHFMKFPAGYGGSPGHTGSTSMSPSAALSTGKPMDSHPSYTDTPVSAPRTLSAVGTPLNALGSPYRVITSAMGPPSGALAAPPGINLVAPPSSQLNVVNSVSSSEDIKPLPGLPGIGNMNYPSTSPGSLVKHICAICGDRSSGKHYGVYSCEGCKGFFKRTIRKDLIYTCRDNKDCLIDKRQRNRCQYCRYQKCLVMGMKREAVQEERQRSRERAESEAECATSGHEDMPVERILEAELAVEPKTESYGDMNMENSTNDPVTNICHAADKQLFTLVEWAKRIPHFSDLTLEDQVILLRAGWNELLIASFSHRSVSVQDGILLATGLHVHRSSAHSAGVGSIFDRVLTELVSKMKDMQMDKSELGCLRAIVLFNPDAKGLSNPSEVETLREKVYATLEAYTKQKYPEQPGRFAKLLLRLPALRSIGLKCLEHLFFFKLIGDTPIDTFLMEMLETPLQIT
Nuclear receptor subfamily 1 group I member 2, sequence (O75469 whole entry, the tested form may be a part, canonical isoform): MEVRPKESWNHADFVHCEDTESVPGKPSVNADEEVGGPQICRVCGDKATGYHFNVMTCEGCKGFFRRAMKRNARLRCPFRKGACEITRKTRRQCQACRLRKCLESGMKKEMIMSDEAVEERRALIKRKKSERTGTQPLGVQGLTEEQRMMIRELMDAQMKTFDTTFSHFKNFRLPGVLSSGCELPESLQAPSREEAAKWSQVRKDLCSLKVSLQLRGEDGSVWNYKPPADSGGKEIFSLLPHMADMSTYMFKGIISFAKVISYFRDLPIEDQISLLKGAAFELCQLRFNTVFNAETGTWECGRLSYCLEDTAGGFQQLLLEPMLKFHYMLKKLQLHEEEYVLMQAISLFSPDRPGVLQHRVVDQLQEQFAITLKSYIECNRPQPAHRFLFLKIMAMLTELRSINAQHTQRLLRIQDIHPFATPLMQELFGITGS
Peroxisome proliferator-activated receptor delta (Homo sapiens), sequence (Q03181 whole entry, the tested form may be a part): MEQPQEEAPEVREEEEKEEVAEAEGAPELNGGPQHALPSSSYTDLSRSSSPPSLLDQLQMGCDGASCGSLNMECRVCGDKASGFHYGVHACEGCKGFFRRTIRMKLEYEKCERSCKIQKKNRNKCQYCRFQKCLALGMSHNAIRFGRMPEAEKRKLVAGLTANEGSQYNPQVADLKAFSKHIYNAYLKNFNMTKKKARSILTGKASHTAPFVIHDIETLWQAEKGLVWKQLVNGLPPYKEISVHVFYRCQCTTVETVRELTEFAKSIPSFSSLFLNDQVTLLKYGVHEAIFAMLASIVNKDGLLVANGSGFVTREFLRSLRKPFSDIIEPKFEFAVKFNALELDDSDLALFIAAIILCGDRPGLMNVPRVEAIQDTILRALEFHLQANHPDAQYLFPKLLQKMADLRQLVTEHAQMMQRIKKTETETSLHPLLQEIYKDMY
Vitamin D3 receptor (Homo sapiens), sequence (P11473 whole entry, the tested form may be a part, canonical isoform): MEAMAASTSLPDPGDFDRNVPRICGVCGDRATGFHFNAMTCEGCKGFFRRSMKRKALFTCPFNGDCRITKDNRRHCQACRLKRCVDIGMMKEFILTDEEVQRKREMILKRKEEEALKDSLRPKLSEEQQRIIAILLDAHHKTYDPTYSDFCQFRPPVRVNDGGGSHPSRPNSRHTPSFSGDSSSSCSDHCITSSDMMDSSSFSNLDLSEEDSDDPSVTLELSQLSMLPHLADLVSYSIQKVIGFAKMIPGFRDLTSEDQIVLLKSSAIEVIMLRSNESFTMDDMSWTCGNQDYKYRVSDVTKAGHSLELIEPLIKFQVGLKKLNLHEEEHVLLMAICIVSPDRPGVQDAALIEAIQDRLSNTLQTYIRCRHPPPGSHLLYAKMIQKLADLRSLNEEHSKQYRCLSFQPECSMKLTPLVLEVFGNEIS

Kd (Bile acid receptor): 37 nM
half-life [1]: 1.5 to 2 h
remaining at 24 h [2]: 12%
Activity [3]: inactive
Activity [4]: inactive
Activity [5]: inactive
Activity [6]: inactive
Activity [7]: inactive
Activity [8]: inactive
inhibition (INH) [9]: Not Active
inhibition [10]: inactive
inhibition [11]: inactive
inhibition [12]: inactive
inhibition [13]: inactive
inhibition [14]: inactive
inhibition [15]: inactive
Activity [22]: Active
Activity [23]: Active
Structure (SMILES): COc1ccc(CNc2c(-c3cc(Cl)ccn3)nc3ccc(Cl)cn23)cc1
Activity (HepG2): Non-Toxic
Selectivity ratio (HeLa [16]): 3000
Selectivity ratio (HeLa [17]): 3000
Selectivity ratio (HeLa [18]): 3000
Selectivity ratio (HeLa [19]): 3000
Selectivity ratio (HeLa [20]): 3000
Selectivity ratio (HeLa [21]): 3000
